# Measurements from ChEMBL document CHEMBL3352791, “Thioaryl naphthylmethanone oxime ether analogs as novel anticancer agents” (J Med Chem, 2014).
# Activity calls are given as the source filed them. No cut-off for these calls is given here.
# How the values were obtained:
# [1] = biological target: Platelet-derived growth factor receptor beta (Homo sapiens) (UniProt P09619); test: Inhibition of PDGFRbeta (unknown origin) at 10 uM
# Method in brief: (§1)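 Cell-free kinase profiling was run as a standard 33P-ATP-based in vitro kinase assay.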
# [2] = tested on: Mast/stem cell growth factor receptor Kit (Homo sapiens), P10721 [D816A]; test: Inhibition of cKit D816A mutant (unknown origin) at 10 uM; method in brief: as §1
# MDA-MB-231 [3] = test: Induction of cAMP level in human MDA-MB-231 cells at 0.1 to 25 uM in presence of forskolin; format: functional, cell-based
# Method in brief: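 MDA-MB-231 cells serum-starved for 4 h, treated with 500μM IBMX for 30 min, then exposed to compound for a further 30 min. Cellular cAMP read by HTRF kit.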
# [4] = biological target: cGMP-dependent 3',5'-cyclic phosphodiesterase (Homo sapiens) (UniProt O00408); test: Inhibition of PDE2A3 (unknown origin) activity at 1 to 10 uM
# Method in brief: (§2)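 Recombinant PDE isoform activity was read by fluorescence polarization. A binding reagent complexes with the nucleotide monophosphate that the phosphodiesterase generates from cAMP/cGMP, and this raises the polarization of the labelled substrate. Reference standards were PDE1A3 10µM IBMX, PDE2A3 1nM BAY 60-7550, PDE3CAT 1µM cilostazol, PDE4CAT rolipram, PDE5CAT 0.1µM sildenafil, PDE7A […], PDE8A1 10µM BRL-50481, PDE9A1 1µM SB 36216 and PDE11A1 dipyridamole.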
# [5] = biological target: Phosphodiesterase 4 (Homo sapiens) (UniProt P27815+Q08499+Q07343+Q08493); test: Inhibition of PDE4 CAT (unknown origin) activity at 1 to 10 uM; format: protein assay; method in brief: as §2
# [6] = biological target: cGMP-specific 3',5'-cyclic phosphodiesterase (Canis lupus familiaris) (UniProt O77746); test: Inhibition of PDE5 CAT (unknown origin) activity at 1 to 10 uM; conditions: Homo sapiens; method in brief: as §2
# [7] = biological target: Epidermal growth factor receptor (Homo sapiens) (UniProt P00533); test: Inhibition of EGF-induced EGFR phosphorylation at Tyr1173 in human MCF7 cells at 0.1 uM by ELISA; format: cell-based
# [8] = biological target: Epidermal growth factor receptor (Homo sapiens) (UniProt P00533); test: Inhibition of EGF-induced EGFR phosphorylation at Tyr845 in human MCF7 cells at 1 uM by ELISA; format: cell-based
# MCF7 [9] = test: Antiproliferative activity against human […] cells assessed as absence of growth recovery treated > 5 uM for 24 hrs followed by maintained in drug free medium for 72 hrs by MTT assay; format: functional, cell-based
# MCF7 [10] = test: Cytotoxicity against human […] cells assessed as cell viability at 5 uM by MTT assay in presence of z-IETD-FMK caspase-8 inhibitor; format: functional, cell-based
# Method in brief: (§3)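 Cells seeded 1×10^4/well in DMEM with 10% FBS, adhered overnight, serum-starved 4 h; pre-incubated 2 h with Z-IETD-FMK or Z-LEHD-FMK (10µM each), then 5μM compound for a further 24 h; viability by MTT.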
# MCF7 [11] = test: Cytotoxicity against human […] cells assessed as cell viability at 5 uM by MTT assay in presence of z-LEHD-FMK caspase-9 inhibitor; format: functional, cell-based; method in brief: as §3
# MDA-MB-231 [12] = test: Induction of apoptosis in human […] cells assessed as loss of mitochondrial membrane potential at 5 uM after 24 hrs by JC-1 staining based flow cytometry; format: functional, cell-based
# Method in brief: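 Cells treated at 5μM for 24 h, trypsinized, stained with JC-1 (1μg/ml) for 15 min at 37°C, washed in PBS and analysed by flow cytometry in FL1 and FL2 channels.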
# MDA-MB-231 [13] = test: Inhibition of cell migration in human MDA-MB-231 cells assessed as […] at 1 uM after 24 hrs by wound healing assay; format: functional, cell-based
# MDA-MB-231 [14] = test: Inhibition of VEGF-A expression in human MDA-MB-231 cells at 1 uM after 24 hrs by qPCR analysis; format: functional, cell-based
# Method in brief: (§4)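 Gene expression was measured by qPCR in MDA-MB-231 breast cancer cells treated with 1µM compound. GAPDH served as the housekeeping internal control.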
# MDA-MB-231 [15] = test: Inhibition of MTA expression in human MDA-MB-231 cells at 1 uM after 24 hrs by qPCR analysis; format: functional, cell-based
# Method in brief: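 MDA-MB-231 cells treated at 1µM. Transcript levels measured by qPCR with GAPDH as internal control.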
# MDA-MB-231 [16] = test: Inhibition of TGF-betaR1 expression in human MDA-MB-231 cells at 1 uM after 24 hrs by qPCR analysis; format: functional, cell-based; method in brief: as §4
# MDA-MB-231 [17] = test: Inhibition of ALDH1 in human MDA-MB-231 cells at 5 to 20 uM after 8 days by FACS analysis; format: functional, cell-based
# Method in brief: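 ALDH1-positive MDA-MB-231 cells identified with Aldefluor reagent and quantified by flow cytometry.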
# MCF7 [18] = test: Inhibition of EGF expression in human MCF7 cells at 5 uM by ELISA; format: functional, cell-based
# MCF7 [19] = test: Inhibition of VEGF expression in human MCF7 cells at 5 uM by ELISA; format: functional, cell-based
# MDA-MB-231 [20] = test: Inhibition of EGF expression in human MDA-MB-231 cells at 5 uM by ELISA; format: functional, cell-based
# [21] = biological target: Epidermal growth factor receptor (Homo sapiens) (UniProt P00533); test: Inhibition of EGF-induced EGFR phosphorylation at Tyr1045 in human MDA-MB-231 cells at 1 uM by ELISA; format: cell-based
# [22] = biological target: RAC-alpha serine/threonine-protein kinase (Homo sapiens) (UniProt P31749); test: Inhibition of EGF-induced AKT phosphorylation in human MDA-MB-231 cells at 1 uM by ELISA; format: cell-based
# [23] = biological target: Epidermal growth factor receptor (Homo sapiens) (UniProt P00533); test: Inhibition of EGFR (unknown origin) at 10 uM
# HeLa = test: Antiproliferative activity against human HeLa cells after 24 hrs by MTT assay; format: functional, cell-based; conditions: hela
# SW-620 = test: Antiproliferative activity against human SW620 cells after 24 hrs by MTT assay; format: functional, cell-based; conditions: SW-620, 24 h
# Method in brief: (§5)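 MTT viability: cells seeded at 1×10^4 per well in DMEM with 10% FBS, left to adhere overnight, then serum-starved 4 h. Compounds were given at a range of doses, with 0.1% DMSO vehicle as control. EC50 was taken from dose-response curves spanning 100nM-50µM. Data are mean ± SEM from at least three independent experiments.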
# HEK293 = test: Antiproliferative activity against HEK293 cells after 24 hrs by MTT assay; format: functional, cell-based; conditions: Homo sapiens, HEK293, 24 h; method in brief: as §5
# MDA-MB-231 [24] = test: Cell cycle arrest in human […] cells assessed as accumulation at subG1 phase at 5 uM by propidium iodide staining by FACS analysis (reference value: 0.3%); format: functional
# MDA-MB-231 [25] = test: Cell cycle arrest in human […] cells assessed as accumulation at G1 phase at 7.5 uM by propidium iodide staining by FACS analysis (reference value: 63.74%); format: functional
# MDA-MB-231 [26] = test: Cell cycle arrest in human […] cells assessed as accumulation at G2 phase at 7.5 uM by propidium iodide staining by FACS analysis (reference value: 22.74%); format: functional
# MCF7 [27] = test: Antitumor activity against human MCF7 cells xenografted in NIH-3 mouse assessed as increase in TUNEL positive cells at 16 mg/kg, po for 25 days relative to control; format: functional
# Epidermal growth factor receptor (Homo sapiens), sequence (P00533 whole entry): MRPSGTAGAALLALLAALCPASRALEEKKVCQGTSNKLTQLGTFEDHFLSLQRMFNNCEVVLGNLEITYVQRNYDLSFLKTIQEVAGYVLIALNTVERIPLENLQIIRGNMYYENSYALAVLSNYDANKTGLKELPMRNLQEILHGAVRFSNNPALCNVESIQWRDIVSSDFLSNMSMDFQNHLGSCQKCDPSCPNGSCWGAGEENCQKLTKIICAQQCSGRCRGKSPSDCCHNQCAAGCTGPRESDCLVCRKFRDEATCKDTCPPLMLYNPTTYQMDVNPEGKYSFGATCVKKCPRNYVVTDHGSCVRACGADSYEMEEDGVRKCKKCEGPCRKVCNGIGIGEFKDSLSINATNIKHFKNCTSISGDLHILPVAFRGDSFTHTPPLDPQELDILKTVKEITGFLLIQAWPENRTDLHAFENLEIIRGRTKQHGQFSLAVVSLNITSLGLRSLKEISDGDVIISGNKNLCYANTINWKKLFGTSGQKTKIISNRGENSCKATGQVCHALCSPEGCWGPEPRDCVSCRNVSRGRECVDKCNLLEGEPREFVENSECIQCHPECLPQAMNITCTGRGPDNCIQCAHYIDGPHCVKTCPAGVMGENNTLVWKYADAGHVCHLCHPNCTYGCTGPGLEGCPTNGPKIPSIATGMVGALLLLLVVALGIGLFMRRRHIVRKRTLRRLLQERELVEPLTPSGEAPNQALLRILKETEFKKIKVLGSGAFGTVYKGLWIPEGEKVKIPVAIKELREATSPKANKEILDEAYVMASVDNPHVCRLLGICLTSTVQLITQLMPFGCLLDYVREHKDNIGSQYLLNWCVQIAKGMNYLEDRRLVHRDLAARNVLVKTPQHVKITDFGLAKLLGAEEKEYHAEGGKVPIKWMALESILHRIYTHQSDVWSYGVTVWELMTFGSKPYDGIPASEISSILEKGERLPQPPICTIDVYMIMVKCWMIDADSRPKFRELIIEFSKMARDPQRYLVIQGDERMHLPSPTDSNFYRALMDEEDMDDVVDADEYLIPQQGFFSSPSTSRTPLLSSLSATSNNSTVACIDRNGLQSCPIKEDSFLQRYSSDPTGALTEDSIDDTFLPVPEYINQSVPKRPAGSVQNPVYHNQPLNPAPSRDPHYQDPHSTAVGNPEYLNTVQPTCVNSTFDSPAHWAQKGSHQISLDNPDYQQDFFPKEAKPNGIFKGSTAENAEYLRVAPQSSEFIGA
# cGMP-dependent 3',5'-cyclic phosphodiesterase (Homo sapiens), sequence (O00408 whole entry, canonical isoform): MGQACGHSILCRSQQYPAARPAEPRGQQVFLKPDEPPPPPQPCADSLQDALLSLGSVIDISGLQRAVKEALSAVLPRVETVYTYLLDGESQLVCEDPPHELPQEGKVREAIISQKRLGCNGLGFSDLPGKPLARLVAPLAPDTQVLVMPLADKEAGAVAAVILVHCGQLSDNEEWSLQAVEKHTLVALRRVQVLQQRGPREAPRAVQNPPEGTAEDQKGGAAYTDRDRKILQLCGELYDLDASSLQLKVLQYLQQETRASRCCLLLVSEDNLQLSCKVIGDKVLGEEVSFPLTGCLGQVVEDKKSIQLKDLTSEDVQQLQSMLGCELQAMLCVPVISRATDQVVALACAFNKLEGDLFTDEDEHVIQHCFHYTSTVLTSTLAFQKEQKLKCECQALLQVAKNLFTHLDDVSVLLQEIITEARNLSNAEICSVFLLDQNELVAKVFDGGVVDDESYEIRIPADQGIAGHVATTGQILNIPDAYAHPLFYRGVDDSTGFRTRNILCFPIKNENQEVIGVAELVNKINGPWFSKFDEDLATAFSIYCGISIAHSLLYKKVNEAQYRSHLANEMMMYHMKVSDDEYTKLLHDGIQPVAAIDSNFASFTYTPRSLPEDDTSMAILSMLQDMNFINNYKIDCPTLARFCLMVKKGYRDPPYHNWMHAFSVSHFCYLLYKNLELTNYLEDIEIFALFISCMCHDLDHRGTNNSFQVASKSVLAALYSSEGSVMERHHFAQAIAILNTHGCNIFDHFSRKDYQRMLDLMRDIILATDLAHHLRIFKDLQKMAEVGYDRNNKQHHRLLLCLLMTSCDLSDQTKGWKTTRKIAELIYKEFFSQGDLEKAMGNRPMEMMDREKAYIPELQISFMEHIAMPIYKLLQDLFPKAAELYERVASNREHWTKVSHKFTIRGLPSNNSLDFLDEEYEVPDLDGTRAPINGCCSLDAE
# Mast/stem cell growth factor receptor Kit (Homo sapiens), P10721 [D816A], sequence (P10721 whole entry D816A): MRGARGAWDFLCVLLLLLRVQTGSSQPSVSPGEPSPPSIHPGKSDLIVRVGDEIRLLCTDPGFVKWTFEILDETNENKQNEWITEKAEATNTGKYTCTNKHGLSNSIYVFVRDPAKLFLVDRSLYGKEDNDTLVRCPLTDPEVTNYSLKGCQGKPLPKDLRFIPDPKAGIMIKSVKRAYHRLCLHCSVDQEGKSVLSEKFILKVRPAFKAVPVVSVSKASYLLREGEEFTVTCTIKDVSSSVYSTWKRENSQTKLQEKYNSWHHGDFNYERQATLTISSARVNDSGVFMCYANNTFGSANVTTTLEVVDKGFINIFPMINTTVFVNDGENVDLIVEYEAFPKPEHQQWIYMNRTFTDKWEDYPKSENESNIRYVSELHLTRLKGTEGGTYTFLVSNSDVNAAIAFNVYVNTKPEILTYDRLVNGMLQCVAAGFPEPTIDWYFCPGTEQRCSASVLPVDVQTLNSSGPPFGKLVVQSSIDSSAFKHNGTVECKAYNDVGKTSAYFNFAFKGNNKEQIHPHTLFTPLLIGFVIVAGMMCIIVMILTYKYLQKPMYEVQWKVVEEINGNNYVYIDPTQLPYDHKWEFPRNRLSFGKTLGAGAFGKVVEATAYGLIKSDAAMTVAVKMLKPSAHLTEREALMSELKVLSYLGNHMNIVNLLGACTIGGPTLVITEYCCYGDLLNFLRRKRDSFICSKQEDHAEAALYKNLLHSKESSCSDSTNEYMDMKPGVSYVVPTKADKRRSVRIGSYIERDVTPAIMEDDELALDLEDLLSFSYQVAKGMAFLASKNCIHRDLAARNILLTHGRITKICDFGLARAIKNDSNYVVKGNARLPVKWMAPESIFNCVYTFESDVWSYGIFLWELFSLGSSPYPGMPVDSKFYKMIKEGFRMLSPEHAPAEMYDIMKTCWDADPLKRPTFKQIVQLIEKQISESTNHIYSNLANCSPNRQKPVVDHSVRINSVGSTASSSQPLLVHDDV
# RAC-alpha serine/threonine-protein kinase (Homo sapiens), sequence (P31749 whole entry): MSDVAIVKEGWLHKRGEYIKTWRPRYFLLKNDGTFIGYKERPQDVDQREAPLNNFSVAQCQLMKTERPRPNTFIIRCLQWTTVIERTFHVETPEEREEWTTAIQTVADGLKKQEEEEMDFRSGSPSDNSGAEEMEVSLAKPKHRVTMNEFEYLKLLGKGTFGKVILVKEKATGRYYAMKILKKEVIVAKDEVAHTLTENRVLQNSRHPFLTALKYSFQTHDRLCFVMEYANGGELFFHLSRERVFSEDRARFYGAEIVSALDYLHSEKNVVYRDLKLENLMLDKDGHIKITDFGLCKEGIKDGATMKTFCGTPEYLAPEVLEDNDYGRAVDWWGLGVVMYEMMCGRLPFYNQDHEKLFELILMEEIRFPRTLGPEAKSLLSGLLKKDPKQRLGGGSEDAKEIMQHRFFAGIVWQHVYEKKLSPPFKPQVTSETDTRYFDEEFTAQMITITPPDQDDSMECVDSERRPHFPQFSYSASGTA
# Platelet-derived growth factor receptor beta (Homo sapiens), sequence (P09619 whole entry): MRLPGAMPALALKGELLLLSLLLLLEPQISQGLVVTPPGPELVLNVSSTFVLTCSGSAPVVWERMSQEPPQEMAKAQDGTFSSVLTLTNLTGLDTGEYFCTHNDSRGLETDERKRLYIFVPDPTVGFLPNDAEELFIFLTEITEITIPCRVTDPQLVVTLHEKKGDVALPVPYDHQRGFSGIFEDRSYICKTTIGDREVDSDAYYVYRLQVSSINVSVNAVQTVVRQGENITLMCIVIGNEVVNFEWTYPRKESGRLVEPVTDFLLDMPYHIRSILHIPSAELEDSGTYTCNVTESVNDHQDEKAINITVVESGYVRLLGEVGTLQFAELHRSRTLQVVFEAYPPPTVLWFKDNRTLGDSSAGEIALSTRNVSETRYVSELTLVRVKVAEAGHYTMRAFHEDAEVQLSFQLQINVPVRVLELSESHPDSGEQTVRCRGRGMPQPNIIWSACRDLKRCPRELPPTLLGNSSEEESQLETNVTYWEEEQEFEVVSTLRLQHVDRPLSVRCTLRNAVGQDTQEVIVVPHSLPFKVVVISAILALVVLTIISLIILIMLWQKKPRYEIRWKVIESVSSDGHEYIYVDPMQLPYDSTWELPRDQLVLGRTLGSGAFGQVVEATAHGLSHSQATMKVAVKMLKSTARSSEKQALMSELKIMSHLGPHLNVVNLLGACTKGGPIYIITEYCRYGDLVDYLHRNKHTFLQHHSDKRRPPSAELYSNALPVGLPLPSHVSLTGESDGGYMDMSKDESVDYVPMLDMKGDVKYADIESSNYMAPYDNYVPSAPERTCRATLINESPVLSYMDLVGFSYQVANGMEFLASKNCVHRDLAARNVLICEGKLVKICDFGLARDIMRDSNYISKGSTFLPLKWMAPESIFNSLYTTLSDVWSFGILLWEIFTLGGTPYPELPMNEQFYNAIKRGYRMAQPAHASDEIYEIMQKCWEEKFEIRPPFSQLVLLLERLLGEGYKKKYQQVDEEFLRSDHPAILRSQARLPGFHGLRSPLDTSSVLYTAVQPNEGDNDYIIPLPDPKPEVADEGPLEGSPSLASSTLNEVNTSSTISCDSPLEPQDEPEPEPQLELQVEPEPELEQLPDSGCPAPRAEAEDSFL
smiles,measurement,setting,value
CCN(CC)CCO/N=C(\c1ccc(SC)cc1)c1cccc2ccccc12,inhibition,[1],inactive
same,inhibition,[2],inactive
same,Activity,MDA-MB-231 [3],Active
same,inhibition,[4],inactive
same,inhibition,[5],inactive
same,inhibition,[6],inactive
same,inhibition,[7],Active
same,inhibition,[8],Active
same,Activity,MCF7 [9],Active
same,Activity,MCF7 [10],inactive
same,Activity,MCF7 [11],inactive
same,Activity,MDA-MB-231 [12],Active
same,inhibition,MDA-MB-231 [13],Active
same,inhibition,MDA-MB-231 [14],Active
same,inhibition,MDA-MB-231 [15],Active
same,inhibition,MDA-MB-231 [16],inactive
same,inhibition,MDA-MB-231 [17],Active
same,inhibition,MCF7 [18],Active
same,inhibition,MCF7 [19],inactive
same,inhibition,MDA-MB-231 [20],Active
same,inhibition,[21],Active
same,inhibition,[22],Active
same,inhibition,[23],inactive
CCN(CC)CCO/N=C(\c1ccc(SC)cc1)c1cccc2ccccc12.O=C(O)C(=O)O,EC50,HeLa,7.5 µM
same,EC50,SW-620,8.78 µM
same,IC50,HEK293,20 µM
same,Activity,MDA-MB-231 [24],0.9%
same,Activity,MDA-MB-231 [25],91.17%
same,Activity,MDA-MB-231 [26],6.09%
same,Activity,MCF7 [27],>50%
